Assay results pooled from the literature.
Protocols differ between the studies behind these lines. In brackets after ≈: the same amount, converted by molar mass.
Organism: Candida albicans

SMILES | read-out | technique | strain | concentration | time | endpoint | value
OC(Cn1cncn1)(Cn1cncn1)c1ccc(F)cc1F | microbial growth | broth dilution | 56452 |  | 48 h | MIC | 1 µM
COc1ccc(C=NNC(=O)CSc2nc3c(C)cccc3c(=O)n2-c2ccccc2)cc1OS(C)(=O)=O | microbial growth | well diffusion |  | 20 µg/mL |  | inhibition zone | 4 mm
Nc1nn2c(-c3ccco3)cc(-c3ccc(OCc4ccccc4)cc3)nc2c1N=Nc1ccc(F)cc1 | microbial killing | broth dilution | ATCC10231 |  |  | MFC | 500 µg/mL (≈ 991 µM)
N#CC(=C1C=CC(=NOC(=O)c2ccccc2)C=C1)c1ccccc1 | microbial killing | broth dilution | ATCC10231 |  | 48 h | MFC | 256 µg/mL (≈ 784 µM)
OC(Cn1cncn1)(Cn1cncn1)c1ccc(F)cc1F | microbial growth |  |  |  |  | IC50 | 1 µg/mL (≈ 3.27 µM)
CCCCCCCCCCCC(=O)ON=C1C=CC(=C(C#N)c2ccccc2)C=C1 | microbial killing | broth dilution | ATCC10231 |  | 48 h | MFC | 512 µg/mL (≈ 1270 µM)
CCCS(=O)(=O)Oc1cc(C=NNC(=O)CSc2nc3c(C)cccc3c(=O)n2-c2ccccc2)ccc1OC | microbial growth | well diffusion |  | 20 µg/mL |  | inhibition zone | 2 mm
Cc1ccc(N=Nc2c(N)nn3c(-c4ccco4)cc(-c4ccc(OCc5ccccc5)cc4)nc23)cc1 | microbial killing | broth dilution | ATCC10231 |  |  | MFC | 125 µg/mL (≈ 250 µM)
Nc1ccc(S(=O)(=O)Nc2ncccn2)cc1 | microbial growth | well diffusion |  | 20 µg/mL |  | inhibition zone | 3 mm
COc1ccc(N=Nc2c(N)nn3c(-c4ccc(C)cc4)cc(-c4ccc(OCc5ccccc5)cc4)nc23)cc1 | microbial killing | broth dilution | ATCC10231 |  |  | MFC | 125 µg/mL (≈ 231 µM)
CCS(=O)(=O)Oc1ccc(C=NNC(=O)CSc2nc3c(C)cccc3c(=O)n2-c2ccccc2)cc1OC | microbial growth | well diffusion |  | 20 µg/mL |  | inhibition zone | 3 mm
CC(=O)N1CCN(c2ccc(OCC3COC(Cn4ccnc4)(c4ccc(Cl)cc4Cl)O3)cc2)CC1 (centres unmarked) | microbial growth | broth dilution | SP3931 |  | 48 h | MIC | 2 µM
OC(Cn1cncn1)(Cn1cncn1)c1ccc(F)cc1F | microbial growth | broth dilution | SN152 |  | 24 h | MIC | 2 µg/mL
C[C@@H]1[C@H](O)[C@@H](C)/C=C/C=C/C=C/C=C/C=C/C=C/C=C/[C@H](O[C@@H]2O[C@H](C)[C@@H](O)[C@H](N)[C@@H]2O)C[C@@H]2O[C@](O)(C[C@@H](O)C[C@@H](O)[C@H](O)CC[C@@H](O)C[C@@H](O)CC(=O)O[C@H]1C)C[C@H](O)[C@H]2C(=O)O | microbial growth | broth dilution | SP3931 |  | 48 h | MIC | < 0.25 µM
C#CCON=C1C=CC(=C(C#N)c2ccccc2)C=C1 | microbial killing | broth dilution | ATCC10231 |  | 48 h | MFC | 32 µg/mL (≈ 123 µM)
COc1ccc(N=Nc2c(N)nn3c(-c4ccc(Cl)cc4Cl)cc(-c4ccc(OCc5ccccc5)cc4)nc23)cc1 | microbial killing | broth dilution | ATCC10231 |  |  | MFC | 250 µg/mL (≈ 420 µM)
CCS(=O)(=O)Oc1ccc(C=NNC(=O)CSc2nc3ccc(Cl)cc3c(=O)n2-c2ccccc2)cc1OC | microbial growth | well diffusion |  | 20 µg/mL |  | inhibition zone | 2 mm
COc1ccc(N=Nc2c(N)nn3c(-c4ccco4)cc(-c4ccc(OCc5ccccc5)cc4)nc23)cc1 | microbial killing | broth dilution | ATCC10231 |  |  | MFC | 62.5 µg/mL (≈ 121 µM)
CC(=O)ON=C1C=CC(=C(C#N)c2ccccc2)C=C1 | microbial killing | broth dilution | ATCC10231 |  | 48 h | MFC | 4 µg/mL (≈ 15.1 µM)
Cc1cccc2c(=O)n(-c3ccccc3)c(SCC(=O)NN=Cc3ccc(OS(C)(=O)=O)cc3)nc12 | microbial growth | well diffusion |  | 20 µg/mL |  | inhibition zone | 4 mm
